Consider 1 compound from ChEMBL document CHEMBL1146219, “Synthesis and evaluation of novel radioiodinated benzamides for malignant melanoma” (J Med Chem, 2007).

Settings in all cases: in vivo
The subject of series [1] is Blood. As to the kind of experiment: Biodistribution in blood of B16F0 tumor bearing C57BL/6J mouse at 0.37-0.74 MBq, iv after 24 hrs. The series is classed as ADME, organism-based. In outline: (§1)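 Female C57BL/6J mice (15-18 g) were given B16F0 cells subcutaneously in the left flank (0.1 mL of 3 × 10⁶ viable cells/mL in Ca²⁺/Mg²⁺-free PBS) at 6-7 weeks and used after ten days. [¹²³I]benzamide (0.37-0.74 MBq, 100 µL, saline) was injected via the tail vein. Groups of n = 5 were killed by CO₂ and cervical dislocation. Organs were weighed and γ-counted, and the carcass was counted too.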

Another series has as its system Kidney. As to the kind of experiment: Biodistribution in kidney of B16F0 tumor bearing C57BL/6J mouse at 0.37-0.74 MBq, iv after 72 hrs. It counts as ADME, organism-based. In outline:
as §1

A short description of series [2]: Biodistribution in melanoma of B16F0 tumor bearing C57BL/6J mouse at 0.37-0.74 MBq, iv after 24 hrs. The series is classed as ADME, organism-based, B16-F0. In outline: as §1
The test system of series [3] is Brain. The series can be described thus: Biodistribution in brain of B16F0 tumor bearing C57BL/6J mouse at 0.37-0.74 MBq, iv after 48 hrs. The series is classed as ADME, organism-based. In outline:
as §1

For the next series, the system named is Heart. As to the kind of experiment: Biodistribution in heart of B16F0 tumor bearing C57BL/6J mouse at 0.37-0.74 MBq, iv after 48 hrs. The series is classed as ADME, organism-based. An outline of the steps: as §1
The test system of series [4] is Liver. As to the kind of experiment: Biodistribution in liver of B16F0 tumor bearing C57BL/6J mouse at 0.37-0.74 MBq, iv after 3 hrs. The series is classed as ADME, organism-based. In outline:
as §1

The test system of series [5] is Blood. As to the kind of experiment: Biodistribution in blood of B16F0 tumor bearing C57BL/6J mouse at 0.37-0.74 MBq, iv after 3 hrs. The series is classed as ADME, organism-based. An outline of the steps:
as §1

For series [6], the system named is Blood. As to the kind of experiment: Biodistribution in blood of B16F0 tumor bearing C57BL/6J mouse at 0.37-0.74 MBq, iv after 72 hrs. It counts as ADME, organism-based. In outline: as §1
Series [7] concerns Brain. The series can be described thus: Biodistribution in brain of B16F0 tumor bearing C57BL/6J mouse at 0.37-0.74 MBq, iv after 1 hr. It counts as ADME, organism-based. In outline: as §1
The subject of series [8] is Brain. As to the kind of experiment: Biodistribution in brain of B16F0 tumor bearing C57BL/6J mouse at 0.37-0.74 MBq, iv after 3 hrs. The series is classed as ADME, organism-based. An outline of the steps: as §1
The nature of series [9]: Biodistribution in eye of B16F0 tumor bearing C57BL/6J mouse at 0.37-0.74 MBq, iv after 1 hr in presence of haloperidol. The series is classed as ADME, organism-based. An outline of the steps:
(§2)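 Haloperidol blocking in B16F0-bearing C57BL/6J mice: 1 mg/kg haloperidol was given iv 5 min before the iv [¹²³I]benzamide (0.37-0.74 MBq). Groups of n = 5 were killed at 1 or 24 h. Tissues were weighed and γ-counted as in the biodistribution study and compared with untreated controls by one-way ANOVA, with p < 0.01 taken as significant.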

Series [10] in a line: Biodistribution in tumor of B16F0 tumor bearing C57BL/6J mouse at 0.37-0.74 MBq, iv after 24 hrs in presence of haloperidol. It counts as ADME, organism-based, B16-F0. An outline of the steps:
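B16F0 tumor-bearing C57BL/6J mice, groups of n = 5, given haloperidol 1 mg/kg i.v. 5 min before the i.v. [¹²³I]tracer (0.37-0.74 MBq). Killed at 1 or 24 h. Tissues γ-counted as for biodistribution and compared with untreated controls by one-way ANOVA, significance p < 0.01.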

Series [11] is described as follows: Biodistribution in melanoma of B16F0 tumor bearing C57BL/6J mouse at 0.37-0.74 MBq, iv after 72 hrs. It counts as ADME, organism-based, B16-F0. An outline of the steps: (§3)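 Female C57BL/6J mice (15-18 g) carrying s.c. B16F0 flank tumors (0.1 mL of 3 × 10⁶ viable cells per mL in Ca²⁺/Mg²⁺-free PBS, inoculated at 6-7 weeks, used 10 days later). [¹²³I]tracer 0.37-0.74 MBq in saline, 100 µL, tail-vein i.v. Groups of n = 5 killed at 1-72 h. Organs weighed and γ-counted, carcass activity also counted, values as %ID/g.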

A short description of series [12]: Biodistribution in melanoma of B16F0 tumor bearing C57BL/6J mouse at 0.37-0.74 MBq, iv after 6 hrs. It counts as ADME, organism-based, B16-F0. In outline:
as §3

Series [13] concerns Lung. As to the kind of experiment: Biodistribution in lung of B16F0 tumor bearing C57BL/6J mouse at 0.37-0.74 MBq, iv after 6 hrs. The series is classed as ADME, organism-based. In outline:
as §1

The test system of series [14] is Liver. The series can be described thus: Biodistribution in liver of B16F0 tumor bearing C57BL/6J mouse at 0.37-0.74 MBq, iv after 24 hrs in presence of haloperidol. The series is classed as ADME, organism-based. In outline: as §2
Series [15] deals with Lung. As to the kind of experiment: Biodistribution in lung of B16F0 tumor bearing C57BL/6J mouse at 0.37-0.74 MBq, iv after 48 hrs. The series is classed as ADME, organism-based. An outline of the steps:
as §1

The subject of series [16] is Brain. As to the kind of experiment: Biodistribution in brain of B16F0 tumor bearing C57BL/6J mouse at 0.37-0.74 MBq, iv after 24 hrs. The series is classed as ADME, organism-based. In outline: as §1
In series [17] the test system is Liver. As to the kind of experiment: Biodistribution in liver of B16F0 tumor bearing C57BL/6J mouse at 0.37-0.74 MBq, iv after 48 hrs. The series is classed as ADME, organism-based. In outline: as §1

As for `CCCCN(C)CCCCNC(=O)c1cc([123I])c(NC(C)=O)cc1OC`, the Drug uptake came to 0.11 % ID/g in the series on Blood [1]; 0.1 % ID/g in the series on Kidney; 6.1 % ID/g in series [2]; 0.01 % ID/g in the series with Brain [3]; 0.13 % ID/g with Heart; 5 % ID/g with Liver [4]. Also, the Drug uptake worked out at 0.95 % ID/g in the series on Blood [5]; 0.05 % ID/g in the series on Blood [6]; 0.07 % ID/g in the series with Brain [7]; 0.04 % ID/g with Brain [8]; 16.9 % ID/g in [9]; 4.5 % ID/g in series [10]. Further, the Drug uptake in series [11] stood at 2.2 % ID/g; in [12], 8.4 % ID/g; in the series on Lung [13] it was 0.56 % ID/g; in the series with Liver [14], 0.3 % ID/g; in the series with Lung [15] it was 0.08 % ID/g; with Brain [16], 0.01 % ID/g. In the series on Liver [17], this compound gave a Drug uptake of 0.38 % ID/g.
